Screening results deposited in PubChem by several laboratories.
tolC growth inh – growth inhibitors of E. coli BW25113 tolC mutant | 65,000 compounds, 2.2% hits | AID 573 | growth inhibition, % at 10 µM (by protocol) | OD615;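 active means growth inhibition at or above a cutoff equal to the mean over every tested compound plus 3 SD, cut at about 60% in these data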;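 further: growth measured after 20 h incubation at 37 °C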
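test system = E. coli BW25113 ΔtolC::kan bacteria | medium = LB with kanamycin 50 µg/mL | signal = OD at 615 nm | schedule = 37 °C, 20 h exposure | evaluation = % inhibition of E. coli growth | compound dosing = one dose of 10 µM final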
HePTP inhibitor – inhibitors of human HePTP phosphatase. P35236. recombinant HePTP phosphatase activity, OD absorbance. inhibition, % at 20 µM. 110,000 compounds, 0.64% hits. AID 521; in the data active means inhibition above about 50%;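 further: plate controls were vehicle for no effect and reference inhibitor for full effect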
Ecoli WT expand – E. coli BW25113 growth inhibition, expanded screen; OD600 absorbance; growth inhibition, % at 100 µM; 98,000 compounds, 0.15% hits;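 active means growth inhibition above about 50% at one test dose, limit read from the data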;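 further: growth measured after 20 h incubation at 37 °C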
PostGolgi ctrl – inhibits growth of the yeast control strain; efflux-deficient yeast background strain, growth absorbance A615, 16 h; inhibition, % at 10 µM; 98,000 compounds, 5% hits
PostGolgi yeast – growth inhibition of a yeast mutant, post-Golgi transport screen | post-Golgi transport phenotypic cell assay | inhibition, % at 10 µM | 98,000 compounds, 0.9% hits | AID 739;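 further: yeast cells grown in 1536-well plates; yeast grown about 18 h at 30C before absorbance read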
PLAP act – human PLAP activation. purified PLAP enzyme, luminescent substrate read-out; active compounds read high. activation fold at 20 µM. 96,000 compounds, 1.2% hits. AID 696; in the data active means activation fold above about 2
Target sequence (P05187 whole entry, looked up): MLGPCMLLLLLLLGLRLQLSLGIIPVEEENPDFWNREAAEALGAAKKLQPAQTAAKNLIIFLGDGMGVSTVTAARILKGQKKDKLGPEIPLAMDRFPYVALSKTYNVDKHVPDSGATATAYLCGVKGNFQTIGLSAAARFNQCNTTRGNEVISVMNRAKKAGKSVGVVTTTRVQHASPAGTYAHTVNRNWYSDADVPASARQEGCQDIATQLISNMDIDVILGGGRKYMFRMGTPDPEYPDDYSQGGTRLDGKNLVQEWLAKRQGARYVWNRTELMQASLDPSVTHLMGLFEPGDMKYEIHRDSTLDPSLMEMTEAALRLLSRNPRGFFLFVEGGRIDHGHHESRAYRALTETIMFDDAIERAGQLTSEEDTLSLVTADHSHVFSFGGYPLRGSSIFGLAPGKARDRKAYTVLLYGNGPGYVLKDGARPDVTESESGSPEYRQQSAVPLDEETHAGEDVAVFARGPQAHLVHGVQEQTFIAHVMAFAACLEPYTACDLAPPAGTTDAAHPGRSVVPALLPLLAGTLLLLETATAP
* = called active by the depositor. A selection: hits, their analogues and other compounds. The true share with any hit is near 5.5%. Unless noted, no stated cut-off is given here; in the data, active means inhibition above about 30%; inactive means the rest.

For Cc1sc2nc(CN3CCCC3)nc(N3CCC(C(N)=O)CC3)c2c1C the results were Ecoli WT expand 3.0, PostGolgi ctrl 3.8, PostGolgi yeast -2.5 and PLAP act 2*.
Cc1cc(C)nc(NC2=NCC(=O)N2c2ccccc2Br)n1 was read as tolC growth inh 4.4, HePTP inhibitor 13.1, Ecoli WT expand 6.0, PostGolgi ctrl 4.1 and PostGolgi yeast 3.2.
For CCOC(=O)c1c(C)[nH]c2c1cc(O)c1ccccc12 the results were Ecoli WT expand 3.0, PostGolgi ctrl 7.3, PostGolgi yeast 2.9 and PLAP act 0.9.
`O=C1N/C(=N/N=C/c2cccs2)SC1Cc1ccc(F)cc1` (stereo not given) gave HePTP inhibitor -15.7.
Screening N#Cc1c(NCCN)nc(-c2ccccc2)c2c1CCCC2 returned Ecoli WT expand 46.0, PostGolgi ctrl 3.5, PostGolgi yeast -3.4 and PLAP act 1.1.
CCn1c2c(c3cc(Br)ccc31)CCC/C2=N\O was read as tolC growth inh 47.1, HePTP inhibitor 5.7, Ecoli WT expand -1.0, PostGolgi ctrl 41.0*, PostGolgi yeast 5.7 and PLAP act 0.9.
O=c1[nH]c2ccc(S(=O)(=O)N3CCN(c4ccccc4F)CC3)cc2s1 was read as tolC growth inh 99.5*, HePTP inhibitor 5.4, Ecoli WT expand -5.0, PostGolgi ctrl 30.8*, PostGolgi yeast -5.1 and PLAP act 1.
`CCOCCCNC(=O)C(c1ccc(Cl)cc1)N1CCN(C(=O)c2ccco2)CC1` (stereo not given) gave tolC growth inh -6.9, HePTP inhibitor 2.6, Ecoli WT expand 2.0, PostGolgi ctrl -6.4, PostGolgi yeast -3.1 and PLAP act 1.5.
For CCOC(=O)c1nc2sc3c(c2c(=O)[nH]1)CCCC3 the results were tolC growth inh 4.3, HePTP inhibitor 3.9, Ecoli WT expand -5.0, PostGolgi ctrl -2.1, PostGolgi yeast -2.6 and PLAP act 1.
COc1cc(OC)nc(NC(=O)CSc2nc3ccccc3[nH]2)n1 was read as tolC growth inh 2.9, HePTP inhibitor 7.2, Ecoli WT expand -1.0, PostGolgi ctrl -1.6, PostGolgi yeast -1.1 and PLAP act 1.5.
`COc1cc(OC)cc(C(=O)N2CCN(C3CCCC3)CC2)c1` gave HePTP inhibitor -1.7.
`O=C(Nc1ccccc1C(F)(F)F)c1cccc(OCc2ccccc2)c1` gave HePTP inhibitor -16.4.
Cc1cc(C(=O)CSc2nnc(N)s2)c(C)n1CCc1ccc(Cl)cc1 was read as tolC growth inh 39.2, HePTP inhibitor 6.2, Ecoli WT expand -14.0, PostGolgi ctrl 40.7*, PostGolgi yeast 3.0 and PLAP act 0.8.
Screening COc1ccc(Cl)cc1C(=O)Nc1ccc(Br)cc1 returned HePTP inhibitor 4.8.
For O=C(NCC1CCCO1)c1ccccc1Cl (stereo not given) the results were HePTP inhibitor -9.9.
For Cc1nc2nc(-c3ccco3)[nH]n2c(=O)c1Cc1ccccc1 the results were tolC growth inh 72.3*, HePTP inhibitor -1.8, Ecoli WT expand 2.0, PostGolgi ctrl 1.2, PostGolgi yeast 5.0 and PLAP act 1.
Cc1ccc(OCC(O)CN2CCN(c3ccccc3)CC2)cc1 (stereo not given) was read as tolC growth inh 1.0, HePTP inhibitor -3.4, Ecoli WT expand 1.0, PostGolgi ctrl 21.5, PostGolgi yeast 0.0 and PLAP act 1.1.
Cc1ccc2[nH]c(=O)c(C(c3nnnn3CC3CCCO3)N3CCc4ccccc4C3)cc2c1 (stereo not given) was read as tolC growth inh 34.5, HePTP inhibitor -7.8, Ecoli WT expand -1.0, PostGolgi ctrl 3.1, PostGolgi yeast 19.3 and PLAP act 1.4.
Cc1ccc2c(c1)c(N=Nc1nnc3c(n1)[nH]c1ccccc13)c(O)n2C was read as HePTP inhibitor 86.9*.
Screening CCCCNc1ncnc2sc3c(c12)CCCC3 returned HePTP inhibitor 6.3.
Cc1ccccc1S(=O)(=O)Cc1ccc(C(=O)N2CCN(c3cccc(C)c3C)CC2)o1 was read as tolC growth inh 69.0*, HePTP inhibitor 4.0, Ecoli WT expand -16.0, PostGolgi ctrl 38.2*, PostGolgi yeast 0.3 and PLAP act 1.4.
Cc1ccsc1/C=C1\SC(=S)N(C(C)c2ccccc2)C1=O (stereo not given) was read as HePTP inhibitor 4.9.
For O=S(=O)(NCC(c1cccnc1)N1CCN(c2ccc(F)cc2)CC1)c1cccs1 (stereo not given) the results were tolC growth inh -3.1, HePTP inhibitor -8.8, Ecoli WT expand -2.0, PostGolgi ctrl 54.6*, PostGolgi yeast 78.1* and PLAP act 1.4.
For CN(C)CCN1C(=O)C(=O)/C(=C(/O)c2ccccc2)C1c1cccc(F)c1 (stereo not given) the results were HePTP inhibitor -13.7.
`CCC(=O)OCCNc1cc(Sc2nc3ccccc3s2)c2nonc2c1[N+](=O)[O-]` gave Ecoli WT expand 8.0, PostGolgi ctrl 97.8*, PostGolgi yeast 94.2* and PLAP act 1.2.
For Cc1cccc(OCCn2c(-c3ccco3)nc3ccccc32)c1 the results were Ecoli WT expand -10.0, PostGolgi ctrl 30.4*, PostGolgi yeast 12.3 and PLAP act 1.2.
COc1ccc(N2C(=O)CN=C2Nc2nc(C)cc(C)n2)cc1 was read as tolC growth inh 8.2, HePTP inhibitor 4.3, Ecoli WT expand -7.0, PostGolgi ctrl 0.3, PostGolgi yeast -2.9 and PLAP act 2.3*.
For CCc1nc(NCCCn2ccnc2)c2oc3ccccc3c2n1 the results were tolC growth inh -0.2, HePTP inhibitor -4.9, Ecoli WT expand 3.0, PostGolgi ctrl 32.5*, PostGolgi yeast -3.0 and PLAP act 1.
For COc1ccc(NC(=O)CC2CCC2)c(OC)c1 the results were HePTP inhibitor -7.3.
For Cc1ccc(S(=O)(=O)N(CC(=O)N2CCC(C(N)=O)CC2)c2cccc(C(F)(F)F)c2)cc1 the results were tolC growth inh -2.3, HePTP inhibitor 6.2, Ecoli WT expand -10.0, PostGolgi ctrl 4.6, PostGolgi yeast 42.8* and PLAP act 1.
Screening CCCN(CC1CC1)c1nc(N)c2c(N)nc(OC)cc2c1C#N returned Ecoli WT expand -10.0, PostGolgi ctrl 34.5*, PostGolgi yeast 8.1 and PLAP act 1.
`O=C1NC(=S)S/C1=C\c1ccc(-c2ccc(Cl)c(C(=O)O)c2)o1` gave HePTP inhibitor 101.1*.
For COc1ccc(OC)c(-c2cc(C(=O)N3CCCc4ccccc43)no2)c1 the results were tolC growth inh 65.3*, HePTP inhibitor -1.1, Ecoli WT expand -23.0, PostGolgi ctrl 37.0*, PostGolgi yeast -2.3 and PLAP act 1.1.
For Cc1nn2c(-c3ccccc3)nnc2c2ccccc12 the results were tolC growth inh 37.3, HePTP inhibitor 12.1, Ecoli WT expand -5.0, PostGolgi ctrl 30.8*, PostGolgi yeast -1.1 and PLAP act 1.1.
`Cc1cc(C)nc(NC2=NCC(=O)N2c2ccc3c(c2)OCCO3)n1` gave tolC growth inh -0.2, HePTP inhibitor 2.2, Ecoli WT expand 2.0, PostGolgi ctrl 12.8, PostGolgi yeast 4.1 and PLAP act 2*.
O=C(NCC(O)c1ccccc1)c1ccc(CSc2ccc(Cl)cc2)cc1 (stereo not given) was read as HePTP inhibitor 3.9.
COc1ccc(C)cc1N(CC(=O)Nc1cccc(N(C)S(C)(=O)=O)c1)S(C)(=O)=O was read as tolC growth inh -2.8, HePTP inhibitor -1.0, Ecoli WT expand 6.0, PostGolgi ctrl 36.5*, PostGolgi yeast 0.3 and PLAP act 1.2.
